Test results taken from ChEMBL document CHEMBL1135645, “Synthesis and evaluation of analogues of 5'-([(Z)-4-amino-2-butenyl]methylamino)-5'-deoxyadenosine as inhibitors of tumor cell growth, trypanosomal growth, and HIV-1 infectivity” (J Med Chem, 2002).

Key:
[1] = tested on: L1210; assay: In vitro Neoplastic Activity against L1210 mucerine leukemia Cell lines; type: functional, cell-based; details: Mus musculus
In short: (§1)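 SRB growth assay. Cell lines were grown as monolayers in RPMI-1640 with 5% FCS, 5% NuSerum IV, 20 mM HEPES and 2 mM glutamine, and seeded at 400–1200 cells/well. They attached for 15–18 h before drug. Ten concentrations over 5 logs were tested, with final DMSO ≤0.25%. Exposure was 72 h at 37 °C. Cells were TCA-fixed, stained with sulforhodamine B and read at OD 570 nm. IC50 is 50% growth inhibition.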

[2] = tested on: Trypanosoma brucei brucei; assay: In vitro antitrypanosomal activity against Trypanosomal 110 (EATRO)strain; type: functional, organism-based
[3] = tested on: Trypanosoma brucei rhodesiense; assay: In vitro antitrypanosomal activity against Trypanosomal 243 (KETRI)strain; type: functional, organism-based
[4] = tested on: Trypanosoma brucei rhodesiense; assay: In vitro antitrypanosomal activity against Trypanosomal 243 As 10e-3 (KETRI)strain; type: functional, organism-based
[5] = tested on: Trypanosoma brucei rhodesiense; assay: In vitro antitrypanosomal activity against Trypanosomal 269 (KETRI)strain; type: functional, organism-based
[6] = tested on: L1210; assay: In vitro inhibition of AdoMetDC derived from L1210 Murine Leukemia Cells.; type: functional; details: Mus musculus, read-out: ID50 (the source's name)
[7] = tested on: L1210; assay: In Vitro inhibition of L1210 Murine Leukemia Cells by the compound at a dose of 100 uM; type: functional; details: Mus musculus
[8] = tested on: L1210; assay: In vitro Anti Neoplastic Activity against L1210 murine leukemia Cell lines; type: functional, cell-based; details: Mus musculus; in short: as §1
[9] = tested on: Trypanosoma brucei brucei; assay: In vitro anti trypanosomal activity against Trypanosomal 110 (EATRO)strain; type: functional, organism-based
[10] = tested on: Trypanosoma brucei rhodesiense; assay: In Vitro inhibition of Trypanosomal 243 (KETRI)strain by the compound at a dose of 100 uM; type: functional
[11] = tested on: Trypanosoma brucei rhodesiense; assay: In vitro anti trypanosomal activity against Trypanosomal 243 As 10e-3 (KETRI)strain; type: functional, organism-based
[12] = tested on: Trypanosoma brucei rhodesiense; assay: In vitro anti trypanosomal activity against Trypanosomal 269 (KETRI)strain; type: functional, organism-based
[13] = tested on: HT-29; assay: In vitro anti Neoplastic Activity in Human Colon adenocarcinoma HT-29 Cell lines; type: functional, cell-based; in short: as §1
[14] = tested on: A121; assay: In vitro anti Neoplastic Activity against Human ovarian carcinoma A121 Cell lines; type: functional, cell-based; in short: as §1
[15] = tested on: A549; assay: In vitro anti Neoplastic Activity against Human non small cell lung carcinoma A549 Cell lines; type: functional, cell-based; in short: as §1
[16] = tested on: MCF7; assay: In vitro anti Neoplastic Activity against Adriamycin resistant Human Breast adenocarcinoma MCF7-Adr Cell lines; type: functional, cell-based; in short: as §1
[17] = tested on: MCF7; assay: In vitro anti Neoplastic Activity against Human Breast adenocarcinoma MCF-7 Cell lines; type: functional, cell-based; in short: as §1
[18] = tested on: Trypanosoma brucei rhodesiense; assay: In vitro anti trypanosomal activity against Trypanosomal 243 (KETRI)strain; type: functional, organism-based
[19] = tested on: Trypanosoma brucei brucei; assay: In vitro antitrypanosomal activity against Trypanosomal 110 (EATRO)strain at a dose of 100 uM; type: functional
[20] = tested on: A121; assay: In vitro Antineoplastic Activity against Human ovarian carcinoma A121 Cell lines; type: functional, cell-based
[21] = tested on: MCF7; assay: In vitro Anti Neoplastic Activity against Human Breast adenocarcinoma MCF-7 Cell lines; type: functional, cell-based; in short: as §1
[22] = tested on: Trypanosoma brucei rhodesiense; assay: In vitro antitrypanosomal activity against Trypanosomal 243 (KETRI)strain at a dose of 100 uM; type: functional
[23] = tested on: HT-29; assay: In vitro Antineoplastic Activity in Human Colon adenocarcinoma HT-29 Cell lines; type: functional, cell-based; in short: as §1
[24] = tested on: A549; assay: In vitro Antineoplastic Activity against Human non small cell lung carcinoma A549 Cell lines; type: functional, cell-based
[25] = tested on: MCF7; assay: In vitro Anti Neoplastic Activity against Adriamycin resistant Human Breast adenocarcinoma MCF7-Adr Cell lines; type: functional, cell-based; in short: as §1
[26] = tested on: Trypanosoma brucei brucei; assay: In Vitro inhibition of Trypanosomal 110 (EATRO)strain by the compound at a dose of 100 uM; type: functional

IC50 [6] [µM]	IC50 [8] [µM]	IC50 [9] [µM]	IC50 [13] [µM]	IC50 [14] [µM]	IC50 [15] [µM]	IC50 [16] [µM]	IC50 [17] [µM]	Structure (SMILES)	inhibition at 100 µM [7] [%]	inhibition at 100 µM [10] [%]	other results
20	–	–	–	–	–	–	–	CN(C/C=C\CN)CC1OC(n2cnc3c(N)ncnc32)CC1O (configuration not stated)	–	–	IC50 [1]: 500 µM; IC50 [2]: 4.2 µM; IC50 [3]: 2.9 µM; IC50 [4]: 30 µM; IC50 [5]: 74 µM
–	> 600	14	–	–	–	–	–	CN(Cc1ccccc1CN)C[C@H]1OC(n2cnc3c(N)ncnc32)[C@H](O)[C@@H]1O (some centres not stated)	41	42	–
> 100	–	10	> 100	> 100	> 100	> 100	> 100	CN(C/C=C\CN)CCOCn1cnc2c(N)nc(N)nc21	–	–	IC50 [11]: 0.96 µM; IC50 [12]: 11 µM; IC50 [18]: 6.6 µM
–	> 600	–	–	–	–	–	–	CNC[C@H]1OC(n2cnc3c(N)ncnc32)[C@H](O)[C@@H]1O (some centres not stated)	–	–	inhibition at 100 µM [19]: 44%; IC50 [20]: > 100 µM; IC50 [21]: > 100 µM; inhibition at 100 µM [22]: 26%; IC50 [23]: > 100 µM; IC50 [24]: > 100 µM; IC50 [25]: > 100 µM
–	> 600	–	> 100	> 100	> 100	> 100	> 100	CN(Cc1ccc(CN)cc1)C[C@H]1OC(n2cnc3c(N)ncnc32)[C@H](O)[C@@H]1O (some centres not stated)	21	23	inhibition at 100 µM [26]: 21%
